Experimental data collected from several papers.
Protocols differ between the studies behind these lines.
Observed: cell growth or viability

Cc1ccc2c(c1)C(=NNc1nnc(Cc3ccccc3)c3ccccc13)C(=O)N2  inhibition (ZR75; 30 µM): 69.6%
CNC(=O)c1cc(Oc2ccc(NC(=O)Nc3ccc(Cl)c(C(F)(F)F)c3)cc2)ccn1  viability (WM 266-4; MTT; 100 µM, 48 h): 33.9%
O=C1Nc2ccc(Br)cc2/C1=N/NC(=O)c1cc2ccccc2[nH]1  inhibition (ZR75; 30 µM): 58.9%
COc1ccc2c(c1)C(=NNc1nc3ccccc3n(C)c1=O)C(=O)N2  inhibition (ZR75; 30 µM): 76%
CC(C)(C)c1nc(-c2cccc(NS(=O)(=O)c3c(F)cccc3F)c2F)c(-c2ccnc(N)n2)s1  viability (WM 266-4; MTT; 100 µM, 48 h): 38.1%
COc1ccc2c(c1)C(=NNc1nnc(Cc3ccccc3)c3ccccc13)C(=O)N2  inhibition (ZR75; 30 µM): 30.9%
O=C(Nc1ccc(OC(F)(F)F)cc1)Nc1cccc(C(=O)Nc2ccc3[nH]ncc3c2)c1  IC50 (KM12; ATP luminescence; 72 h): 43.3 µM
Cc1ccc(C(CS(=O)(=O)c2ccccc2)=NNC2=NC(=O)C(=NNc3ccccc3)S2)cc1  viability (WM 266-4; MTT; 6.3 µM, 48 h): 48.2%
Cc1cc(C)n(C(=S)[S][Au][PH](CCCCCC[PH]([Au][S]C(=S)n2nc(C)cc2C)(c2ccccc2)c2ccccc2)(c2ccccc2)c2ccccc2)n1  GI50 (KM12): 0.386 µM
COc1cccc(Oc2ccccc2NC(=O)CNC(=O)c2cccc3ccccc23)c1  GI50 (KM12; SRB; 48 h): 0.191 µM
Cc1ccc(C(CS(=O)(=O)c2ccccc2)=NN=C2N=C(c3ccc(Br)cc3)CS2)cc1  viability (WM 266-4; MTT; 25 µM, 48 h): 42.1%
O=C(Nc1ccc(F)cc1)Nc1cccc(C(=O)Nc2ccc3[nH]ncc3c2)c1  IC50 (KM12; ATP luminescence; 72 h): 40.3 µM
Cc1ccc(C(CS(=O)(=O)c2ccccc2)=NNc2nc(C)c(N=Nc3cccc(C)c3)s2)cc1  viability (WM 266-4; MTT; 100 µM, 48 h): 32.8%
COc1cc2ncnc(NN=C3C(=O)Nc4ccc(C)cc43)c2cc1OC  inhibition (ZR75; 30 µM): 40.4%
CC#CC(=O)N1CC[C@@H](n2cc(-c3ccc(Oc4c(F)cccc4F)cc3)c3c(N)n[nH]c(=O)c32)C1  GI50 (JeKo-1; ATP luminescence; 72 h): 4.88 µM
O=C(Nc1cnn2ccc(N3CCC[C@@H]3c3cc(F)ccc3F)nc12)N1CC[C@H](O)C1  IC50 (KM12; ATP luminescence; 72 h): > 50 µM
COc1ccc(C2=Nn3c(NN=C4C(=O)Nc5ccc(OC)cc54)nnc3SC2)cc1  inhibition (SR; SRB; 10 µM): 36%
COc1ccc(-c2nc(NN=C3C(=O)Nc4ccc(F)cc43)c3ccccc3n2)cc1OC  inhibition (ZR75; 30 µM): 26.5%
NC(=S)NN=C(CS(=O)(=O)c1ccccc1)c1ccc(F)cc1  viability (WM 266-4; MTT; 100 µM, 48 h): 24.4%
COc1ccc2c(c1)/C(=N/NC(=O)c1cc3ccccc3[nH]1)C(=O)N2C  inhibition (ZR75; 30 µM): 82.5%
Cn1c(=O)c(NN=C2C(=O)Nc3ccc(F)cc32)nc2ccccc21  inhibition (ZR75; 30 µM): 22.6%
CN1C(=O)/C(=N\NC(=O)c2cc3ccccc3[nH]2)c2cc(Br)ccc21  inhibition (ZR75; 30 µM): 90.2%
O=C1Nc2ccccc2C1=NNc1nnc(Cc2ccccc2)c2ccccc12  inhibition (ZR75; 30 µM): 54.3%
CN1C(=O)/C(=N\NC(=O)c2cc3ccccc3[nH]2)c2cc(Cl)ccc21  inhibition (ZR75; 30 µM): 81.8%
Cc1ccc(C(CS(=O)(=O)c2ccccc2)=NNc2nc(-c3ccc(OCCCCOc4ccc(-c5csc(NN=C(CS(=O)(=O)c6ccccc6)c6ccc(C)cc6)n5)cc4)cc3)cs2)cc1  viability (WM 266-4; MTT; 0.4 µM, 48 h): 77%
COc1ccc2c(c1)/C(=N/NC(=O)c1cc3ccccc3[nH]1)C(=O)N2  inhibition (ZR75; 30 µM): 65.9%
C=CC(=O)N1CCC[C@@H](n2nc(-c3ccc(Oc4ccccc4)cc3)c3c(N)ncnc32)C1  GI50 (KMS-12-BM; 48 h): > 10 µM
Cn1c(=O)c(NN=C2C(=O)Nc3ccc(Br)cc32)nc2ccccc21  inhibition (ZR75; 30 µM): 62.1%
CN1C(=O)/C(=N\NC(=O)c2cc3ccccc3[nH]2)c2ccccc21  inhibition (ZR75; 30 µM): 73.1%
